Source: PubChem (Johns Hopkins Ion Channel Center)
Shown are actives, neighbours in structure and some others; about 3.7% of the full set was active somewhere.
KCNK9 inh = KCNK9 potassium channel inhibitors, primary screen, HEK293 cells, thallium flux | B-score at 10 µM | AID 488922, 2010 | FluxOR thallium flux fluorescence; hits give low values | Potassium channel subfamily K member 9 (Homo sapiens), Q9NPC2 | actives 1.2% (n = 310,000);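 active = ratio B-score over 3 SD below the library mean, with starting fluorescence within 5 SD of its mean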;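 also: negative B-score means less thallium flux so channel inhibition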
Kir21 block = inhibitors of mouse Kir2.1 inward-rectifier potassium channel. Inward rectifier potassium channel 2 (Mus musculus), P35561. HEK293-Kir2.1, FluxOR thallium flux fluorescence; hits give low values. AID 1672, 2009. B-score at 10 µM. actives 0.85% (n = 310,000);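 active = fluorescence ratio B-score at or below minus 3 SD of library scores, with starting-brightness B-score within 2 SD, cut at about -4.2 in these data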;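 also: channel flux triggered by added potassium and thallium sulfate stimulus; B-score of peak minus minimum fluorescence over baseline after thallium stimulus; more negative B-score means stronger Kir2.1 block with less thallium influx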
KCNQ1 pot = potentiators or activators of KCNQ1 channel, primary screen, cell-based, thallium flux, high-throughput | actives 0.35% (n = 310,000) | CHO-K1 KCNQ1, thallium flux FluxOR fluorescence; hits give high values | Potassium voltage-gated channel subfamily KQT member 1 (Homo sapiens), P51787 | B-score at 10 µM;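 active = fluorescence ratio B-score, a plate-corrected score, at least three library SD, with initial intensity B-score within 5 SD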
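Material: CHO-K1 cells stably expressing KCNQ1. Medium: assay buffer for compound exposure, DMSO matched across wells. Reagent: K+/Tl+ depolarizing stimulus. Compound dosing: single-concentration screen. Times: 37 °C overnight plating, 90-min dark dye load, 20-min compound pretreatment. Technique: FluxOR Tl+ flux fluorescence.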
KCNQ1 block = inhibitors of human KCNQ1 channel, primary screen, cell-based, thallium flux, high-throughput; Potassium voltage-gated channel subfamily KQT member 1 (Homo sapiens), P51787; B-score at 10 µM; actives 1.3% (n = 310,000); CHO-K1 KCNQ1, FluxOR thallium flux fluorescence; hits give high values;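 active = compounds whose thallium flux B-score, printed positive for inhibition, exceeds three library SD while starting fluorescence stays within three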;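 also: channel opened by potassium depolarization with thallium stimulus after 20 min compound exposure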
KCNK3 inh = human KCNK3 channel inhibitors, primary screen, CHO cells, FluxOR thallium flux, B-score; Potassium channel subfamily K member 3 (Homo sapiens), O14649; FluxOR fluorescence; hits give low values; B-score at 10 µM; actives 0.84% (n = 340,000);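 active = B-score under library mean minus 4 SD, starting fluorescence ratio at most library mean plus 5 SD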;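 also: more negative B-score means stronger inhibition of thallium flux through KCNK3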
hERG rescue = hERG rescue from dofetilide block, primary screen, cell-based, CHO-hERG, FluxOR thallium flux, dofetilide IC70; Voltage-gated inwardly rectifying potassium channel KCNH2 (Homo sapiens), Q12809; dofetilide IC70 present; activation (rescue from dofetilide block), less the hit threshold, % at 10 µM; actives 0.51% (n = 310,000);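 active = activation above the mean of controls blocked by dofetilide plus 5 SD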;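 also: thallium influx through hERG after potassium depolarization seen as dye fluorescence rise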
The depositor's hits bear a star.

`CCNc1ccc2noc3c2c1C(=O)c1ccccc1-3` gave KCNK9 inh inactive, Kir21 block -2.41, KCNQ1 pot inactive, KCNQ1 block 6*, KCNK3 inh inactive and hERG rescue -30.0.
CCCN(C(=O)c1c(-c2ccccc2)noc1C)c1c(N)n(Cc2ccccc2)c(=O)[nH]c1=O was read as KCNK3 inh inactive.
For CC(C)(C)OC(=O)N1CCC(CC2CC(c3ccccc3)=NO2)(C(=O)O)CC1 (configuration not stated) the results were KCNK9 inh inactive, Kir21 block -0.06, KCNQ1 pot inactive, KCNQ1 block inactive, KCNK3 inh inactive and hERG rescue -4.0.
Screening CC1(C)CC2CC(C)(CN2C(=S)NC(=O)c2ccccc2Cl)C1 (configuration not stated) returned KCNK9 inh inactive, Kir21 block 0.29, KCNQ1 pot 27*, KCNQ1 block inactive, KCNK3 inh inactive and hERG rescue 38.9*.
Screening Clc1ccc(C[n+]2cc(-c3ccccc3)n3c2CCCCC3)c(Cl)c1 returned KCNK9 inh inactive, Kir21 block -1.19, KCNQ1 pot inactive, KCNQ1 block inactive, KCNK3 inh inactive and hERG rescue -21.5.
Screening Cc1cccn2c(=O)c3cc(C(=O)N4CCCCC4C)sc3nc12 (configuration not stated) returned KCNK3 inh inactive.
For CCCNC(=O)c1nnsc1S(=O)(=O)c1ccc(Cl)cc1 the results were KCNK3 inh -9.13*.
For c1ccc(-c2noc(CN3CCN(C(c4ccccc4)c4ccccc4)CC3)n2)cc1 the results were KCNK9 inh -7.15*, Kir21 block -0.11, KCNQ1 pot inactive, KCNQ1 block inactive, KCNK3 inh inactive and hERG rescue -12.2.
Cc1ccc(C(=O)CC(=O)COc2ccc(Cl)cc2)cc1 was read as KCNK9 inh inactive, Kir21 block 0.12, KCNQ1 pot 17*, KCNQ1 block inactive, KCNK3 inh inactive and hERG rescue -11.4.
`Cc1ccc(-n2c(SCc3ccc([N+](=O)[O-])cc3)nc3ccccc3c2=O)cc1` gave KCNK9 inh inactive, Kir21 block 0.45, KCNQ1 pot inactive, KCNQ1 block inactive, KCNK3 inh inactive and hERG rescue -12.3.
For CCOCCCNc1nc2c(C)cccn2c(=O)c1/C=C1\SC(=S)N(CC(C)C)C1=O the results were KCNK9 inh inactive, Kir21 block 0.19, KCNQ1 pot inactive, KCNQ1 block inactive, KCNK3 inh inactive and hERG rescue -12.1.
O=C(/C=C/c1cc(Br)ccc1F)OCC(=O)N1CCCC1 was read as KCNK3 inh inactive.
CCOCCCNc1ccc(N2C(=O)CCCC2=O)cc1[N+](=O)[O-] was read as KCNK9 inh inactive, Kir21 block 0.7, KCNQ1 pot inactive, KCNQ1 block inactive, KCNK3 inh inactive and hERG rescue -5.8.
For COC(=O)N/N=C(\C)c1ccc(-n2ccnc2)cc1 the results were KCNK9 inh inactive, Kir21 block -0.92, KCNQ1 pot inactive, KCNQ1 block inactive, KCNK3 inh inactive and hERG rescue -2.8.
CCOC(=O)c1ccc(Nc2nc(-c3cccnc3)nc3ccccc23)cc1 was read as KCNK9 inh -7.06*, Kir21 block -0.74, KCNQ1 pot inactive, KCNQ1 block inactive, KCNK3 inh inactive and hERG rescue -6.7.
`Nc1nc2c(s1)CCc1c-2cnn1-c1ccccc1` gave KCNK9 inh inactive, Kir21 block -4.47*, KCNQ1 pot inactive, KCNQ1 block inactive, KCNK3 inh inactive and hERG rescue 2.4.
`CCOC(=O)c1cc2c(=O)n3ccccc3nc2n(CCCOC)c1=NC(=O)c1ccncc1` gave KCNK9 inh inactive, Kir21 block -1.65, KCNQ1 pot 15*, KCNQ1 block inactive, KCNK3 inh inactive and hERG rescue -24.9.
